Converted amounts (≈) assume the structure as drawn. The source made the active and inactive calls. The rule behind the calls is not given here.
Key:
Plasmodium falciparum = test: Antimalarial activity against chloroquine-sensitive Plasmodium falciparum 3D7; assay type: functional, organism-based
[1] = Selectivity index, ratio of CC50 for african green monkey (Cercopithecus aethiops) Vero cells to IC50 for chloroquine-sensitive Plasmodium falciparum 3D7; assay type: functional
[2] = tested on: Plasmodium yoelii nigeriensis; test: Antimalarial activity against multidrug-resistant Plasmodium yoelii nigeriensis infected Swiss mice (Mus musculus) assessed as suppression in parasitaemia at 100 mg/kg, perorally for 4 days measured on day 7; assay type: functional; details: route oral
Method in brief: (§1)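 Swiss mice infected on day 0 with P. yoelii nigeriensis MDR (N67, chloroquine-resistant) parasitized cells. Groups of five mice received the test compound orally as an aqueous suspension at 50 or 100 mg/kg from day 0 to 4; five controls received vehicle only. Parasitaemia was read from tail-vein thin blood smears on days 4, 7, 14, 21 and 28, or until death.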

[3] = tested on: Plasmodium yoelii nigeriensis; test: Antimalarial activity against multidrug-resistant Plasmodium yoelii nigeriensis infected Swiss mice (Mus musculus) assessed as suppression in parasitaemia at 100 mg/kg, perorally for 4 days measured on day 4; assay type: functional; details: 96 h, route oral; method in brief: as §1
[4] = tested on: Plasmodium yoelii nigeriensis; test: Antimalarial activity against multidrug-resistant Plasmodium yoelii nigeriensis infected Swiss mice (Mus musculus) assessed as survival at 100 mg/kg, perorally for 4 days measured on day 7; assay type: functional, organism-based; design: dose 100 mg/kg; method in brief: as §1
[5] = tested on: Plasmodium yoelii nigeriensis; test: Antimalarial activity against multidrug-resistant Plasmodium yoelii nigeriensis infected Swiss mice (Mus musculus) assessed as survival at 100 mg/kg, perorally for 4 days measured on day 28; assay type: functional; details: route oral; method in brief: as §1

| Compound | IC50 (Plasmodium falciparum) [µg/mL] | MIC (Plasmodium falciparum) [µg/mL] | Ratio CC50/IC50 [1] | other results |
| --- | --- | --- | --- | --- |
| COc1cccc(Nc2ncnc3ccc(NC(=S)Nc4ccccc4)cc23)c1 | 0.258 (≈ 0.643 µM) | 2 (≈ 4.98 µM) | 38.7 |  |
| S=C(Nc1ccc(Cl)cc1)Nc1ccc2ncnc(Nc3cccc(Cl)c3)c2c1 |  | 10 (≈ 22.7 µM) |  |  |
| COc1ccc(Nc2ncnc3ccc(NC(=S)Nc4cccc5ccccc45)cc23)cc1OC | 0.207 (≈ 0.43 µM) | 2 (≈ 4.15 µM) | 133.8 |  |
| S=C(Nc1ccc(Br)cc1)Nc1ccc2ncnc(Nc3ccccc3)c2c1 |  | 10 (≈ 22.2 µM) |  |  |
| COc1ccc(Nc2ncnc3ccc(NC(=S)Nc4ccccc4)cc23)cc1 | 0.243 (≈ 0.604 µM) | 2 (≈ 4.98 µM) | 80.4 |  |
| COc1ccc(Nc2ncnc3ccc(NC(=S)Nc4cccc(C#N)c4)cc23)cc1 |  | > 10 |  |  |
| Fc1cccc(NC(=S)Nc2ccc3ncnc(Nc4cccc(C(F)(F)F)c4)c3c2)c1 |  | 10 (≈ 21.9 µM) |  |  |
| COc1ccc(Nc2ncnc3ccc(NC(=S)Nc4cccc(F)c4)cc23)cc1OC | 0.385 (≈ 0.857 µM) | 2 (≈ 4.45 µM) | 63.7 |  |
| S=C(Nc1ccc2ncnc(Nc3cccc(Cl)c3)c2c1)Nc1cccc2ccccc12 |  | 10 (≈ 21.9 µM) |  |  |
| S=C(Nc1cccc(Cl)c1)Nc1ccc2ncnc(Nc3cccc(Cl)c3)c2c1 | 0.0088 (≈ 0.02 µM) | 2 (≈ 4.54 µM) | 556.3 | inhibition in vivo at 100 mg/kg [2]: 16.1%; inhibition in vivo at 100 mg/kg [3]: 77.2% |
| FC(F)(F)c1cccc(Nc2ncnc3ccc(NC(=S)Nc4cccc5ccccc45)cc23)c1 |  | 10 (≈ 20.4 µM) |  |  |
| FC(F)(F)c1cccc(Nc2ncnc3ccc(NC(=S)Nc4ccc(Br)cc4)cc23)c1 | 0.0392 (≈ 0.0756 µM) | 2 (≈ 3.86 µM) | 67.1 | Activity [4]: inactive; inhibition in vivo at 100 mg/kg [3]: 9.78% |
| S=C(Nc1ccc(Cl)cc1)Nc1ccc2ncnc(Nc3ccccc3)c2c1 |  | 2 (≈ 4.93 µM) |  |  |
| COc1cccc(Nc2ncnc3ccc(NC(=S)Nc4cccc5ccccc45)cc23)c1 |  | 10 (≈ 22.1 µM) |  |  |
| S=C(Nc1cccc(Cl)c1)Nc1ccc2ncnc(Nc3ccccc3)c2c1 | 0.813 (≈ 2 µM) | 2 (≈ 4.93 µM) | 29 |  |
| S=C(Nc1ccccc1)Nc1ccc2ncnc(Nc3ccccc3)c2c1 |  | 2 (≈ 5.38 µM) |  |  |
| COc1ccc(Nc2ncnc3ccc(NC(=S)Nc4ccc(Cl)cc4)cc23)cc1 |  | > 10 |  |  |
| N#Cc1cccc(NC(=S)Nc2ccc3ncnc(Nc4cccc(C(F)(F)F)c4)c3c2)c1 | 0.443 (≈ 0.954 µM) | 2 (≈ 4.31 µM) | 5.5 |  |
| COc1ccc(Nc2ncnc3ccc(NC(=S)Nc4ccccc4)cc23)cc1OC | 0.303 (≈ 0.702 µM) | 2 (≈ 4.63 µM) | 90 |  |
| COc1ccc(Nc2ncnc3ccc(NC(=S)Nc4cccc(Cl)c4)cc23)cc1OC |  | 10 (≈ 21.5 µM) |  |  |
| Fc1cccc(NC(=S)Nc2ccc3ncnc(Nc4cccc(Cl)c4)c3c2)c1 |  | 10 (≈ 23.6 µM) |  | inhibition in vivo at 100 mg/kg [2]: 61.1%; inhibition in vivo at 100 mg/kg [3]: 85.7% |

| Compound | IC50 (Plasmodium falciparum) [µg/mL] | MIC (Plasmodium falciparum) [µg/mL] | Ratio CC50/IC50 [1] | other results |
| --- | --- | --- | --- | --- |
| COc1cccc(Nc2ncnc3ccc(NC(=S)Nc4cccc(Cl)c4)cc23)c1 | 0.0115 (≈ 0.0264 µM) | 2 (≈ 4.59 µM) | 1615.3 | inhibition in vivo at 100 mg/kg [2]: 28.4%; inhibition in vivo at 100 mg/kg [3]: 46.5% |
| S=C(Nc1ccccc1)Nc1ccc2ncnc(Nc3cccc(Cl)c3)c2c1 |  | 10 (≈ 24.6 µM) |  |  |
| COc1ccc(Nc2ncnc3ccc(NC(=S)Nc4cccc(C#N)c4)cc23)cc1OC |  | 10 (≈ 21.9 µM) |  |  |
| Fc1cccc(NC(=S)Nc2ccc3ncnc(Nc4ccccc4)c3c2)c1 | 0.792 (≈ 2.03 µM) | 2 (≈ 5.14 µM) | 70.3 |  |
| COc1ccc(Nc2ncnc3ccc(NC(=S)Nc4cccc5ccccc45)cc23)cc1 |  | 10 (≈ 22.1 µM) |  |  |
| COc1ccc(Nc2ncnc3ccc(NC(=S)Nc4ccc(Br)cc4)cc23)cc1 | 0.0502 (≈ 0.104 µM) | 2 (≈ 4.16 µM) | 114.9 |  |
| COc1ccc(Nc2ncnc3ccc(NC(=S)Nc4ccc(Br)cc4)cc23)cc1OC | 0.683 (≈ 1.34 µM) | 2 (≈ 3.92 µM) | 85.7 |  |
| N#Cc1cccc(NC(=S)Nc2ccc3ncnc(Nc4cccc(Cl)c4)c3c2)c1 |  | > 10 |  |  |
| COc1cccc(Nc2ncnc3ccc(NC(=S)Nc4cccc(C#N)c4)cc23)c1 | 0.021 (≈ 0.0492 µM) | 1 (≈ 2.34 µM) | 453 |  |
| COc1cccc(Nc2ncnc3ccc(NC(=S)Nc4cccc(F)c4)cc23)c1 | 0.0267 (≈ 0.0636 µM) | 1 (≈ 2.38 µM) | 510.7 |  |
| COc1ccc(Nc2ncnc3ccc(NC(=S)Nc4ccc(Cl)cc4)cc23)cc1OC |  | 10 (≈ 21.5 µM) |  |  |
| COc1cccc(Nc2ncnc3ccc(NC(=S)Nc4ccc(Br)cc4)cc23)c1 | 0.106 (≈ 0.22 µM) | 1 (≈ 2.08 µM) | 187 | Activity [5]: 50%; inhibition in vivo at 100 mg/kg [2]: 99.9%; inhibition in vivo at 100 mg/kg [3]: 100% |
| N#Cc1cccc(NC(=S)Nc2ccc3ncnc(Nc4ccccc4)c3c2)c1 |  | > 10 |  |  |
| FC(F)(F)c1cccc(Nc2ncnc3ccc(NC(=S)Nc4ccccc4)cc23)c1 | 0.992 (≈ 2.26 µM) | 2 (≈ 4.55 µM) | 69 |  |
| FC(F)(F)c1cccc(Nc2ncnc3ccc(NC(=S)Nc4cccc(Cl)c4)cc23)c1 |  | 10 (≈ 21.1 µM) |  |  |
| S=C(Nc1ccc(Br)cc1)Nc1ccc2ncnc(Nc3cccc(Cl)c3)c2c1 | 0.526 (≈ 1.09 µM) | 2 (≈ 4.13 µM) | 1 |  |
| COc1ccc(Nc2ncnc3ccc(NC(=S)Nc4cccc(Cl)c4)cc23)cc1 |  | > 10 |  |  |
| COc1ccc(Nc2ncnc3ccc(NC(=S)Nc4cccc(F)c4)cc23)cc1 | 0.0532 (≈ 0.127 µM) | 2 (≈ 4.77 µM) | 206.4 |  |
| FC(F)(F)c1cccc(Nc2ncnc3ccc(NC(=S)Nc4ccc(Cl)cc4)cc23)c1 |  | 10 (≈ 21.1 µM) |  |  |
| S=C(Nc1ccc2ncnc(Nc3ccccc3)c2c1)Nc1cccc2ccccc12 |  | 2 (≈ 4.74 µM) |  |  |
| COc1cccc(Nc2ncnc3ccc(NC(=S)Nc4ccc(Cl)cc4)cc23)c1 |  | 10 (≈ 22.9 µM) |  |  |
